From ChEMBL document CHEMBL1129514 (J Med Chem, 1996)
Several values for one entry are separate records, joined by “and”; a condition that tells them apart may be missing. Equal values may be shown once.

Key:
[1] = molecular target: T1, 5-hydroxytryptamine receptor 1A (Rattus norvegicus, UniProt P19327); assay: Binding affinity towards 5-hydroxytryptamine 1A receptor in the rat brain (hippocampus) using [3H]8-OH-DPAT; type: tissue-based
T1 sequence (P19327 whole entry): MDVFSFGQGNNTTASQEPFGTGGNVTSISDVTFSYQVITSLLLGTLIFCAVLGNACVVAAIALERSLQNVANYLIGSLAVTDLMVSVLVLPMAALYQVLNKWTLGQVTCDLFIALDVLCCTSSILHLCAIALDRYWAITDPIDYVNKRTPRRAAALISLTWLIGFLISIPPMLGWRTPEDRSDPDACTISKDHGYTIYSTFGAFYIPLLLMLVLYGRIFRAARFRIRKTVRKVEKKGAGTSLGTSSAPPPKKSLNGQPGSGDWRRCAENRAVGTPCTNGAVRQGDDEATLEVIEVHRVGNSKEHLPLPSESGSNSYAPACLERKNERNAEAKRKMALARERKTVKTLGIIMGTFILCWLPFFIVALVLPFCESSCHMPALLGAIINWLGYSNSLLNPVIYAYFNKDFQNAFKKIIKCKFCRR
Outline: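 Rat hippocampal membranes; competition binding against [3H]-8-OH-DPAT (190 Ci/mmol) using 10-14 drug concentrations, each run in triplicate. Ki derived from at least three independent competition experiments. Remaining conditions follow a previously published procedure.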

[2] = test system: Rattus norvegicus; assay: Effect on the 8-OH-DPAT-Induced Behavior(flat body posture) in Reserpine Pretreated Rats at a dose of 10 mg/kg; type: functional
Outline: (§1)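 Reserpinized male Wistar rats (reserpine 1 mg/kg sc, 18 h prior); compound ip 15 min before 8-OH-DPAT 5 mg/kg ip, fresh aqueous solutions. Observations began 3 min after 8-OH-DPAT, repeated every 3 min for 15 min; flat body posture ranked 0-3. 6-8 rats/dose; mean ± SEM, Dunnett's test vs vehicle + 8-OH-DPAT.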

[3] = test system: Rattus norvegicus; assay: Compound was tested for the induction of lower lip retraction in rats at a dose of 2.5 mg/kg; type: functional
Outline: (§2)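 Male Wistar rats (220-260 g), compound ip as fresh aqueous solution, 6-8 animals/dose, each used once. Rats caged individually; lower lip retraction scored at 15, 30 and 45 min post-injection: 0 incisors not visible, 0.5 partly, 1 completely visible. Mean ± SEM score; Dunnett's test vs vehicle.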

[4] = test system: Rattus norvegicus; assay: Compound was tested for the induction of lower lip retraction in rats at a dose of 1.25 mg/kg; type: functional; outline: as §2
[5] = test system: Rattus norvegicus; assay: Effect on the 8-OH-DPAT-Induced Behavior(flat body posture) in Reserpine Pretreated Rats at a dose of 5 mg/kg; type: functional; outline: as §1
[6] = test system: Rattus norvegicus; assay: Compound was tested for the induction of lower lip retraction in rats at a dose of 5 mg/kg; type: functional; outline: as §2
[7] = test system: Rattus norvegicus; assay: Compound was tested for the induction of behavioral syndrome(flat body posture) in rats at a dose of 5 mg/kg; type: functional
Outline: (§3)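 Male Wistar rats (220-260 g), reserpine 1 mg/kg sc 18 h before test; compound as fresh aqueous solution ip, rats placed in cages 5 min beforehand. 45-s observation sessions began 3 min after injection, repeated every 3 min over five periods; forepaw treading and flat body posture scored 0 (absent) to 3 (intense). 6-8 rats/dose; mean ± SEM, Dunnett's test.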

[8] = test system: Rattus norvegicus; assay: Compound was tested for the induction of behavioral syndrome(flat body posture) in rats at a dose of 10 mg/kg; type: functional; outline: as §3
[9] = test system: Rattus norvegicus; assay: Compound was tested for the induction of behavioral syndrome (forepaw treading) in rats at a dose of 5 mg/kg; type: functional; outline: as §3
[10] = test system: Rattus norvegicus; assay: Compound was tested for the induction of behavioral syndrome (forepaw treading) in rats at a dose of 10 mg/kg; type: functional; outline: as §3

| Ki [1] | Structure (SMILES) | Behavioral score [2] | LLR score [3] | LLR score [4] | Behavioral score [5] | LLR score [6] | Behavioral score [7] | Behavioral score [8] | Behavioral score [9] | Behavioral score [10] |
| --- | --- | --- | --- | --- | --- | --- | --- | --- | --- | --- |
| 41300 nM | O=C1c2ccccc2C(=O)N1CCN1CCc2ccccc2C1 | – | – | – | – | – | – | – | – | – |
| – | O=C1CC2(CCCC2)CC(=O)N1CCCCN1CCN(c2ncccn2)CC1 [BUSPIRONE] | 9.5 and 3.7 | 2.3 | 1.6 | 14.3 and 5 | 2.4 | 6.8 | 6.4 | 0.2 | 0.6 |
| 1330 nM | O=C1CC2(CCCC2)CC(=O)N1CCN1CCc2ccccc2C1 | – | – | – | – | – | – | – | – | – |
| 140 nM | O=C1c2ccccc2C(=O)N1CCCCN1CCc2ccccc2C1 | – | – | – | – | – | – | – | – | – |
| 5 nM | O=C1CC2(CCCC2)CC(=O)N1CCCCN1CCc2ccccc2C1 | 13.7 and 7.8 | 1.9 | 1.2 | 14.5 and 8.9 | 2.5 | 7.8 | 11 | 2 | 2.7 |

| Structure (SMILES) | Ki [1] | Behavioral score [2] | LLR score [3] | LLR score [4] | Behavioral score [5] | LLR score [6] | Behavioral score [7] | Behavioral score [8] | Behavioral score [9] | Behavioral score [10] |
| --- | --- | --- | --- | --- | --- | --- | --- | --- | --- | --- |
| c1ccc2c(c1)CCNC2 [1,2,3,4-TETRAHYDROISOQUINOLINE] | > 50000 nM | – | – | – | – | – | – | – | – | – |
